Source: publication PMC11844196 (Journal of Experimental Pharmacology, 2025)

Key:
MDA-MB-231 cells = test: PrestoBlue cytotoxicity assay; format: cell-based; conditions: Homo sapiens, MDA-MB-231, 24 h, read-out: IC50 Value MDA-MB-231
Summary of the method: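 Cells plated at 10,000 cells/well and incubated 24 h at 37°C, 5% CO2. MCF 10A were grown in MEBM to 70–80% confluency. Treated for 24 h with eight concentrations (250, 125, 62.5, 31.25, 15.625, 7.8125, 3.9, 1.95 µg/mL) in three parallel experiments, with cisplatin as positive control.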

MCF7 cells = test: Cell morphology after treatment; format: cell-based, human

For `CC[C@H](CC[C@@H](C)[C@H]1CC[C@H]2[C@@H]3CC=C4C[C@@H](O)CC[C@]4(C)[C@H]3CC[C@]12C)C(C)C` [β-sitosterol], the IC50 (MDA-MB-231 cells) was > 250 µg/mL and the “Cell morphology (apoptosis signs)” value (MCF7 cells) was “cell blebbing indicative of apoptotic process”.
